The text below walks through data of ChEMBL document CHEMBL1153575, “Synthesis and in vitro anticancer activity of 2,4-azolidinedione-acetic acids derivatives” (2009).

SMILES strings stand for the structures.

Common to all, as to type: functional
The subject of one experiment is RPMI-8226. Description: Cytotoxicity against human RPMI8226 cells assessed as cell growth at 10 uM after 48 hrs by sulforhodamine B assay. Particulars: RPMI-8226, 48 h, read-out: Activity. The method in brief:
(§1)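 Single-dose primary screen at 10^-5 M (final) across a panel of about 60 human tumour cell lines. Cells were inoculated and preincubated 24–48 h, then the compound was added once and incubated a further 48 h. Protein was stained with sulforhodamine B and read spectrophotometrically. Percent growth is given relative to untreated control cells.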
(In general: In SRB staining, fixed cells bind dye roughly in proportion to their protein.)

A further experiment deals with SR. Description: Cytotoxicity against human SR cells assessed as cell growth at 10 uM after 48 hrs by sulforhodamine B assay. Particulars: read-out: Activity. In a few lines:
as §1

The test system of another experiment is TK-10. Description: Cytotoxicity against human TK10 cells assessed as cell growth at 10 uM after 48 hrs by sulforhodamine B assay. Particulars: TK-10, 48 h, read-out: Activity. In a few lines:
as §1

Experiment [1] is described as follows: Cytotoxicity against human IGROV cells assessed as cell growth at 10 uM after 48 hrs by sulforhodamine B assay. The conditions noted are these: read-out: Activity. The method in brief: as §1
The test system of a further experiment is ACHN. The experiment can be described thus: Cytotoxicity against human ACHN cells assessed as cell growth at 10 uM after 48 hrs by sulforhodamine B assay. The conditions noted are these: read-out: Activity. In a few lines: as §1
Another experiment deals with UO-31. The experiment can be described thus: Cytotoxicity against human UO31 cells assessed as cell growth at 10 uM after 48 hrs by sulforhodamine B assay. The conditions noted are these: UO-31, 48 h, read-out: Activity. The method in brief: as §1
The next experiment deals with OVCAR-5. Description: Cytotoxicity against human OVCAR5 cells assessed as cell growth at 10 uM after 48 hrs by sulforhodamine B assay. The conditions noted are these: OVCAR-5, 48 h, read-out: Activity. In a few lines:
as §1

The test system of a further experiment is HCT-116. The experiment can be described thus: Cytotoxicity against human HCT116 cells assessed as cell growth at 10 uM after 48 hrs by sulforhodamine B assay. Particulars: HCT-116, 48 h, read-out: Activity. The method in brief: as §1
For a further experiment, the system named is CAKI-1. The experiment can be described thus: Cytotoxicity against human Caki1 cells assessed as cell growth at 10 uM after 48 hrs by sulforhodamine B assay. Particulars: CAKI-1, 48 h, read-out: Activity. The method in brief: as §1

For the compound `O=C(CN1C(=O)N/C(=C\C=C\c2ccccc2)C1=O)Nc1ccccc1C(F)(F)F`, the growth at 10 µM in the experiment on RPMI-8226 was 26.6%.
On to `NS(=O)(=O)c1ccc(NC(=O)CC2NC(=O)NC2=O)cc1` (configuration not stated), for which the growth at 10 µM with SR is 68.3%.
Turning to `O=C(CN1C(=O)S/C(=C\C=C\c2ccccc2)C1=O)Nc1ccccc1C(F)(F)F`, in the experiment with TK-10, the growth at 10 µM amounted to 62.5%.
Regarding `O=C(CN1C(=O)N/C(=C\c2ccccc2)C1=O)Nc1ccc(Cl)cc1`, the growth at 10 µM in experiment [1] was -3.51%; with ACHN it was 1.51%; in the experiment with UO-31, -83.1%.
Take `NS(=O)(=O)c1ccc(NC(=O)CN2C(=O)CNC2=O)cc1`: the growth at 10 µM in the experiment on UO-31 was determined as 26%.
With `O=C(CN1C(=O)S/C(=C\c2ccc(Cl)cc2)C1=O)Nc1ccccc1C(F)(F)F`, the growth at 10 µM in the experiment with UO-31 was determined as 75.8%.
In the case of `CN(C)c1ccc(/C=C2\SC(=O)N(CC(=O)Nc3ccccc3C(F)(F)F)C2=O)cc1`, the growth at 10 µM with SR turned out to be 45.8%.
Turning to `COc1ccc(/C=C2\NC(=O)N(CC(=O)Nc3nccs3)C2=O)cc1`, the growth at 10 µM in the experiment with OVCAR-5 was determined as 76.5%.
On to `CN(C)c1ccc(/C=C2\NC(=O)N(CC(=O)Nc3ccccc3C(F)(F)F)C2=O)cc1`, for which, in the experiment on HCT-116, the growth at 10 µM is 31%.
`NS(=O)(=O)c1ccc(NC(=O)CC2SC(=O)NC2=O)cc1` (configuration not stated): the growth at 10 µM with CAKI-1 came to 54.2%.
